From ChEMBL document CHEMBL3632612, “Discovery of WQ-3810: Design, synthesis, and evaluation of 7-(3-alkylaminoazetidin-1-yl)fluoro-quinolones as orally active antibacterial agents” (Eur J Med Chem, 2015)
pIC50: −log10 of the molar value. Values after ≈ are worked out from the molar mass of the structure shown.

Key:
[1] = Oral drug absorption in Sprague-Dawley rat at 10 mg/kg, po after 24 hrs by HPLC; format: ADME, organism-based; details: in vivo
Procedure, shortened: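 Absorption rate computed as total urinary plus biliary excretion (% of dose, summed means) after oral dosing divided by total after iv dosing; excretion measured in fasted male Sprague-Dawley rats by HPLC over 24 h, bile glucuronides alkaline-hydrolysed.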

Morganella morganii = assay: Antibacterial activity against Morganella morganii W1026 assessed as growth inhibition at 128 to 0.002 mg/L incubated for 18 hrs at 37 degC by agar dilution method; format: functional; details: W1026, 18 h
Procedure, shortened: (§1)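 Agar dilution on Mueller Hinton agar per Japanese Society of Chemotherapy standard method; about 10⁴ cfu inoculated onto plates holding two-fold dilution series; incubation 37°C, 18 h; MIC read as growth endpoint.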

Pseudomonas aeruginosa [2] = assay: Antibacterial activity against Pseudomonas aeruginosa E-2 assessed as growth inhibition at 128 to 0.002 mg/L incubated for 18 hrs at 37 degC by agar dilution method; format: functional; details: E-2, 18 h; procedure, shortened: as §1
Citrobacter freundii = assay: Antibacterial activity against Citrobacter freundii IFO1268 assessed as growth inhibition at 128 to 0.002 mg/L incubated for 18 hrs at 37 degC by agar dilution method; format: functional; details: IFO1268, 18 h; procedure, shortened: as §1
Enterobacter cloacae = assay: Antibacterial activity against Enterobacter cloacae IFO13535 assessed as growth inhibition at 128 to 0.002 mg/L incubated for 18 hrs at 37 degC by agar dilution method; format: functional; details: IFO13535, 18 h; procedure, shortened: as §1
DNA gyrase = DNA gyrase (Escherichia coli, UniProt P0AES4+P0AES6); assay: Inhibition of Escherichia coli DNA gyrase preincubated for 5 mins at 37 degC before addition of relaxed pBR322 as substrate by supercoiling assay; format: protein-complex assay
Escherichia coli [3] = assay: Antibacterial activity against Escherichia coli NIHJ assessed as growth inhibition at 128 to 0.002 mg/L incubated for 18 hrs at 37 degC by agar dilution method; format: functional; procedure, shortened: as §1
Salmonella typhimurium = assay: Antibacterial activity against Salmonella typhimurium IFO13245 assessed as growth inhibition at 128 to 0.002 mg/L incubated for 18 hrs at 37 degC by agar dilution method; format: functional, Salmonella enterica subsp. enterica serovar Typhimurium; details: Salmonella enterica, IFO13245, 18 h; procedure, shortened: as §1
Proteus mirabilis = assay: Antibacterial activity against Proteus mirabilis IFO3849 assessed as growth inhibition at 128 to 0.002 mg/L incubated for 18 hrs at 37 degC by agar dilution method; format: functional; details: IFO3849, 18 h; procedure, shortened: as §1
Serratia marcescens [4] = assay: Antibacterial activity against Serratia marcescens IFO3736 assessed as growth inhibition at 128 to 0.002 mg/L incubated for 18 hrs at 37 degC by agar dilution method; format: functional; details: IFO3736, 18 h; procedure, shortened: as §1
[5] = tested on: Acinetobacter calcoaceticus; assay: Antibacterial activity against Acinetobacter calcoaceticus Ac-54 assessed as growth inhibition at 128 to 0.002 mg/L incubated for 18 hrs at 37 degC by agar dilution method; format: functional; details: Ac-54, 18 h; procedure, shortened: as §1
[6] = Drug excretion in Sprague-Dawley rat at 10 mg/kg, po after 24 hrs by HPLC; format: ADME, organism-based; details: in vivo, read-out: Drug excretion
Procedure, shortened: (§2)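 Six-week male Sprague-Dawley rats, fasted overnight; oral dose suspended in 0.5% methylcellulose, iv dose dissolved in 0.04 N NaOH. Urine from intact rats in metabolic cages, bile from bile duct-cannulated rats, 0–24 h. Bile alkaline-hydrolysed (1 N NaOH, 37°C, 1 h) to convert glucuronides; HPLC with UV 290 nm and internal standard; % of dose; mean ± S.D., three rats.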

Pseudomonas aeruginosa [7] = assay: Antibacterial activity against Pseudomonas aeruginosa IFO3445 assessed as growth inhibition at 128 to 0.002 mg/L incubated for 18 hrs at 37 degC by agar dilution method; format: functional; details: IFO3445, 18 h; procedure, shortened: as §1
Providencia rettgeri = assay: Antibacterial activity against Providencia rettgeri W1008 assessed as growth inhibition at 128 to 0.002 mg/L incubated for 18 hrs at 37 degC by agar dilution method; format: functional; details: W1008, 18 h; procedure, shortened: as §1
[8] = Passive permeability of the compound after 5 hrs at 25 degC by PAMPA assay; format: physicochemical; details: read-out: Peff
Procedure, shortened: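 PAMPA: 10 µM compound in PBS with 5% MeOH in donor, PBS acceptor; 25°C, 5 h; both sides quantified by HPLC; Peff derived from donor/acceptor concentrations, volumes, 0.3 cm² filter area and 18,000 s; mean ± S.D., n=3.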

Pseudomonas aeruginosa [9] = assay: Antibacterial activity against Pseudomonas aeruginosa 15846 assessed as growth inhibition at 128 to 0.002 mg/L incubated for 18 hrs at 37 degC by agar dilution method; format: functional; details: Pseudomonas aeruginosa, 15846, 18 h; procedure, shortened: as §1
Escherichia coli [10] = assay: Antibacterial activity against Escherichia coli 177 assessed as growth inhibition at 128 to 0.002 mg/L incubated for 18 hrs at 37 degC by agar dilution method; format: functional; details: Escherichia coli, 177, 18 h; procedure, shortened: as §1
Serratia marcescens [11] = assay: Antibacterial activity against Serratia marcescens T-55 assessed as growth inhibition at 128 to 0.002 mg/L incubated for 18 hrs at 37 degC by agar dilution method; format: functional; details: T-55, 18 h; procedure, shortened: as §1
[12] = Solubility of the compound in JP2 solution at pH 6.8 after 24 hrs at 25 degC by HPLC; format: physicochemical
Procedure, shortened: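 Excess solid shaken in JP2 (50 mM potassium dihydrogenphosphate, pH 6.8) at 25°C for 24 h to equilibrium, filtered 0.45 µm; filtrate concentration by reversed-phase UPLC, UV 290 nm; mean ± S.D., n=3.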

[13] = Drug excretion in Sprague-Dawley rat bile assessed as unmetabolized form at 10 mg/kg, po after 24 hrs by HPLC; format: ADME, organism-based; details: read-out: Drug excretion; procedure, shortened: as §2
Klebsiella pneumoniae [14] = assay: Antibacterial activity against Klebsiella pneumoniae KC-1 assessed as growth inhibition at 128 to 0.002 mg/L incubated for 18 hrs at 37 degC by agar dilution method; format: functional; details: KC-1, 18 h; procedure, shortened: as §1
Proteus vulgaris = assay: Antibacterial activity against Proteus vulgaris IFO3167 assessed as growth inhibition at 128 to 0.002 mg/L incubated for 18 hrs at 37 degC by agar dilution method; format: functional; details: IFO3167, 18 h; procedure, shortened: as §1
[15] = Drug excretion in Sprague-Dawley rat urine at 10 mg/kg, po after 24 hrs by HPLC; format: ADME, organism-based; details: read-out: Drug excretion; procedure, shortened: as §2
Klebsiella pneumoniae [16] = assay: Antibacterial activity against Klebsiella pneumoniae DT-S assessed as growth inhibition at 128 to 0.002 mg/L incubated for 18 hrs at 37 degC by agar dilution method; format: functional; procedure, shortened: as §1
Escherichia coli [17] = assay: Antibacterial activity against Escherichia coli KC-14 assessed as growth inhibition at 128 to 0.002 mg/L incubated for 18 hrs at 37 degC by agar dilution method; format: functional; details: KC-14, 18 h; procedure, shortened: as §1
[18] = Drug excretion in Sprague-Dawley rat bile assessed as unmetabolized form at 5 mg/kg, iv after 24 hrs by HPLC; format: ADME, organism-based; details: read-out: Drug excretion; procedure, shortened: as §2
[19] = Drug excretion in Sprague-Dawley rat assessed as unmetabolized form at 5 mg/kg, iv after 24 hrs by HPLC; format: ADME, organism-based; details: in vivo, read-out: Drug excretion; procedure, shortened: as §2
[20] = Drug excretion in Sprague-Dawley rat urine at 5 mg/kg, iv after 24 hrs by HPLC; format: ADME, organism-based; details: read-out: Drug excretion; procedure, shortened: as §2

Structure (SMILES) | Fa at 24 h [1] | MIC (Morganella morganii) | MIC (Pseudomonas aeruginosa [2]) | MIC (Citrobacter freundii) | MIC (Enterobacter cloacae) | pIC50 (DNA gyrase) | MIC (Escherichia coli [3]) | MIC (Salmonella typhimurium) | MIC (Proteus mirabilis) | MIC (Serratia marcescens [4]) | MIC [5] | dose excreted at 24 h [6] | MIC (Pseudomonas aeruginosa [7]) | MIC (Providencia rettgeri) | Papp at 5 h [8] | MIC (Pseudomonas aeruginosa [9]) | MIC (Escherichia coli [10]) | MIC (Serratia marcescens [11]) | solubility at 24 h [12] | dose excreted at 24 h [13] | further results
CCCNC1CN(c2c(F)cc3c(=O)c(C(=O)O)cn(-c4nc(N)c(F)cc4F)c3c2C)C1 | > 90% | 0.21 µg/mL (≈ 0.455 µM) | 0.21 µg/mL (≈ 0.455 µM) | 0.21 µg/mL (≈ 0.455 µM) | 0.21 µg/mL (≈ 0.455 µM) | 6.39 | 0.012 µg/mL (≈ 0.026 µM) | 0.21 µg/mL (≈ 0.455 µM) | 0.21 µg/mL (≈ 0.455 µM) | 0.21 µg/mL (≈ 0.455 µM) | 0.21 µg/mL (≈ 0.455 µM) | 91% | 0.21 µg/mL (≈ 0.455 µM) | 0.21 µg/mL (≈ 0.455 µM) | 1.1 ×10⁻⁶ cm/s | 0.21 µg/mL (≈ 0.455 µM) | 0.012 µg/mL (≈ 0.026 µM) | 0.21 µg/mL (≈ 0.455 µM) | 41 µg/mL (≈ 88.9 µM) | 74% | MIC (Klebsiella pneumoniae [14]): 0.21 µg/mL (≈ 0.455 µM); MIC (Proteus vulgaris): 0.21 µg/mL (≈ 0.455 µM); dose excreted at 24 h [15]: 17%; MIC (Klebsiella pneumoniae [16]): 0.21 µg/mL (≈ 0.455 µM); MIC (Escherichia coli [17]): 0.012 µg/mL (≈ 0.026 µM)
Cc1c(N2CC(NC(C)C)C2)c(F)cc2c(=O)c(C(=O)O)cn(-c3nc(N)c(F)cc3F)c12 | > 90% | 0.17 µg/mL (≈ 0.368 µM) | 0.17 µg/mL (≈ 0.368 µM) | 0.17 µg/mL (≈ 0.368 µM) | 0.17 µg/mL (≈ 0.368 µM) | 6.36 | 0.01 µg/mL (≈ 0.0217 µM) | 0.17 µg/mL (≈ 0.368 µM) | 0.17 µg/mL (≈ 0.368 µM) | 0.17 µg/mL (≈ 0.368 µM) | 0.17 µg/mL (≈ 0.368 µM) | 92% | 0.17 µg/mL (≈ 0.368 µM) | 0.17 µg/mL (≈ 0.368 µM) | 1.2 ×10⁻⁶ cm/s | 0.17 µg/mL (≈ 0.368 µM) | 0.01 µg/mL (≈ 0.0217 µM) | 0.17 µg/mL (≈ 0.368 µM) | 41 µg/mL (≈ 88.9 µM) | 68% | MIC (Klebsiella pneumoniae [14]): 0.17 µg/mL (≈ 0.368 µM); MIC (Proteus vulgaris): 0.17 µg/mL (≈ 0.368 µM); dose excreted at 24 h [15]: 24%; MIC (Klebsiella pneumoniae [16]): 0.17 µg/mL (≈ 0.368 µM); MIC (Escherichia coli [17]): 0.01 µg/mL (≈ 0.0217 µM)
CNC1CN(c2c(F)cc3c(=O)c(C(=O)O)cn(-c4nc(N)c(F)cc4F)c3c2C)C1 | 31% | 0.077 µg/mL (≈ 0.178 µM) | 0.077 µg/mL (≈ 0.178 µM) | 0.077 µg/mL (≈ 0.178 µM) | 0.077 µg/mL (≈ 0.178 µM) | 6.26 | 0.006 µg/mL (≈ 0.0138 µM) | 0.077 µg/mL (≈ 0.178 µM) | 0.077 µg/mL (≈ 0.178 µM) | 0.077 µg/mL (≈ 0.178 µM) | 0.077 µg/mL (≈ 0.178 µM) | 28% | 0.077 µg/mL (≈ 0.178 µM) | 0.077 µg/mL (≈ 0.178 µM) | 0.19 ×10⁻⁶ cm/s | 0.077 µg/mL (≈ 0.178 µM) | 0.006 µg/mL (≈ 0.0138 µM) | 0.077 µg/mL (≈ 0.178 µM) | 3.1 µg/mL (≈ 7.15 µM) | 16% | dose excreted at 24 h [18]: 41%; dose excreted at 24 h [19]: 90%; dose excreted at 24 h [20]: 49%; MIC (Klebsiella pneumoniae [14]): 0.077 µg/mL (≈ 0.178 µM); MIC (Proteus vulgaris): 0.077 µg/mL (≈ 0.178 µM); dose excreted at 24 h [15]: 13%; MIC (Klebsiella pneumoniae [16]): 0.077 µg/mL (≈ 0.178 µM); MIC (Escherichia coli [17]): 0.006 µg/mL (≈ 0.0138 µM)
